This is an account of results in ChEMBL document CHEMBL1157107, “Gastroprotective effect of carnosic acid gamma-lactone derivatives” (J Nat Prod, 2010).

Where only a bound is given, the exact number is not on record here.

In one test the test system is HepG2. The test can be described thus: Cytotoxicity against human HepG2 cells after 24 hrs by neutral red uptake assay. It is filed as cell-based. The conditions noted are these: HepG2, 24 h. The method, boiled down:
(§1)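 Confluent monolayers, seeded at 25 000 cells/mL, were used. MRC-5 and Hep G2 were grown in MEM and AGS in Ham F-12, all with 10% heat-inactivated FBS at 37 °C and 5% CO₂. Cells were exposed for 24 h to 0–1000 µM compound with 1% DMSO final. Viability was read by neutral red uptake as % of control, with quadruplicates in three separate experiments. IC50 was read graphically from dose-response curves.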

Test [1] deals with Mus musculus. The test is described as follows: Gastroprotective activity in Swiss albino mouse assessed as reduction in HCl/EtOH-induced gastric lesions at 40 mg/kg, po dosed 50 mins before HCl/EtOH challenge measured after 1 hr relative to control. It is filed as functional, Stomach. Also noted: scale not given: the % may be the effect or the level left. The method, boiled down: (§2)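 Male Swiss albino mice (30 ± 3 g) were randomized into groups of 7 and fasted 24 h with free water, then dosed orally. Controls received 12% Tween 80. Mice were killed 1 h after HCl/EtOH. Stomachs were inflated with saline, fixed in 5% formalin for 30 min and opened along the greater curvature. Lesion index was the summed lesion length (mm), compared with controls by ANOVA/Dunnett.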

For the next test, the system named is MRC5. The test can be described thus: Cytotoxicity against human MRC5 cells after 24 hrs by neutral red uptake assay. The format is cell-based. The conditions noted are these: MRC5, 24 h. In short, it runs like this:
as §1

The subject of the next test is AGS. The test can be described thus: Cytotoxicity against human AGS cells after 24 hrs by neutral red uptake assay. It is filed as cell-based. In short, it runs like this: as §1
For test [2], the system named is Mus musculus. The test can be described thus: Gastroprotective activity in Swiss albino mouse assessed as reduction in HCl/EtOH-induced gastric lesions at 10 mg/kg, po dosed 50 mins before HCl/EtOH challenge measured after 1 hr relative to control. The format is functional, Stomach. Also noted: scale not given: the % may be the effect or the level left. The method, boiled down: as §2

Test [3] concerns Mus musculus. The test is described as follows: Gastroprotective activity in Swiss albino mouse assessed as reduction in HCl/EtOH-induced gastric lesions at 20 mg/kg, po dosed 50 mins before HCl/EtOH challenge measured after 1 hr relative to control. The arrangement: scale not given: the % may be the effect or the level left. It is filed as functional, Stomach. In short, it runs like this:
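Male Swiss albino mice (30 ± 3 g) were randomised into groups of 7 and fasted 24 h with free water. Dosing was oral at 10, 20 or 40 mg/kg; controls received 12% Tween 80. Mice were killed 1 h after HCl/EtOH, and stomachs were saline-inflated, fixed in 5% formalin for 30 min and opened. Lesion index is the summed lesion length (mm); % reduction is versus control. ANOVA with Dunnett's test.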

For the molecule `CC(C)c1cc2c3c(c1OC(=O)CCCc1c[nH]c4ccccc14)OC(=O)[C@@]31CCCC(C)(C)[C@@H]1CC2`, the half-inhibitory concentration (IC50) in the test on HepG2 is 120 µM; in the test with MRC5 it was 54.5 µM; in the test with AGS, 46.8 µM. Moreover, in the test on Mus musculus [1], the Activity came out at 50%.

On to `CC(C)c1cc2c3c(c1OC(=O)CCC(=O)Oc1c(C(C)C)cc4c5c1OC(=O)[C@]51CCCC(C)(C)C1CC4)OC(=O)[C@@]31CCCC(C)(C)[C@@H]1CC2` (stereo partly specified), for which the concentration for half-maximal inhibition (IC50) in the test on HepG2 was over 1000 µM; with MRC5, over 1000 µM; in the test with AGS, 623 µM. In the test with Mus musculus [1], the Activity is listed as 62%.

For `CC(C)c1cc2c3c(c1OC(=O)c1ccccc1C(=O)Oc1c(C(C)C)cc4c5c1OC(=O)[C@]51CCCC(C)(C)C1CC4)OC(=O)[C@@]31CCCC(C)(C)[C@@H]1CC2` (stereo partly specified), the IC50 in the test with HepG2 was 611 µM; in the test on MRC5, 678 µM; with AGS, 375 µM. Also, in the test with Mus musculus [1], the Activity was determined as 15%.

For `CC(C)c1cc2c3c(c1OC(=O)c1ccccc1)OC(=O)[C@@]31CCCC(C)(C)[C@@H]1CC2`, the concentration for half-maximal inhibition (IC50) in the test on HepG2 stood at 510 µM; in the test with MRC5 it was 512 µM; in the test on AGS, 503 µM. Besides, the Activity in the test with Mus musculus [1] is 48%.

`CCC(=O)Oc1c(C(C)C)cc2c3c1OC(=O)[C@@]31CCCC(C)(C)[C@@H]1CC2`: the IC50 is 196 µM with HepG2, 125 µM in the test on MRC5 and 113 µM with AGS. Besides, the Activity in the test with Mus musculus [1] came out at 59%.

In the case of `CC(C)C(=O)Oc1c(C(C)C)cc2c3c1OC(=O)[C@@]31CCCC(C)(C)[C@@H]1CC2`, the half-maximal inhibitory concentration (IC50) in the test with HepG2 worked out at 112 µM; in the test on MRC5, 119 µM; in the test on AGS, 105 µM. Further, the Activity with Mus musculus [1] was found to be 72%.

`CC(C)c1cc2c3c(c1OC(=O)CCl)OC(=O)[C@@]31CCCC(C)(C)[C@@H]1CC2`: the concentration for half-maximal inhibition (IC50) is 203 µM in the test with HepG2, 130 µM in the test with MRC5 and 103 µM in the test on AGS. In the test on Mus musculus [1], the Activity was found to be 81%.

Turning to `CC(=O)Oc1c(C(C)C)cc2c3c1OC(=O)[C@@]31CCCC(C)(C)[C@@H]1CC2`, the IC50 came out at 294 µM in the test with HepG2, 290 µM in the test on MRC5 and 275 µM in the test with AGS. Besides, the Activity in the test with Mus musculus [1] is on record as 62%.

Regarding `COc1c(C(C)C)cc2c(c1O)[C@@]1(C(=O)O)CCCC(C)(C)[C@@H]1CC2`, the IC50 with HepG2 came out at 43.5 µM; in the test with MRC5, 54.9 µM; in the test on AGS, 45.2 µM.

For the molecule `CCCCCCCCCCCCCCCC(=O)Oc1c(C(C)C)cc2c3c1OC(=O)[C@@]31CCCC(C)(C)[C@@H]1CC2`, the IC50 in the test on HepG2, in the test with MRC5 and in the test on AGS was over 1000 µM each time. In addition, the Activity with Mus musculus [1] amounted to 65%.

As to `CC(C)c1cc2c3c(c1OC(=O)Cc1c[nH]c4ccccc14)OC(=O)[C@@]31CCCC(C)(C)[C@@H]1CC2`, the results for the IC50 with HepG2, in the test with MRC5 and with AGS were 251 µM, 109 µM and 85.6 µM, respectively. In addition, in the test on Mus musculus [1], the Activity worked out at 51%.

Turning to `CCCCCCCCCCCC(=O)Oc1c(C(C)C)cc2c3c1OC(=O)[C@@]31CCCC(C)(C)[C@@H]1CC2`, the half-inhibitory concentration (IC50) in the test on HepG2 was over 1000 µM; in the test with MRC5, over 1000 µM; in the test on AGS it was 413 µM. For the same molecule, the Activity with Mus musculus [1] is 36%.

Turning to `CCCC(=O)Oc1c(C(C)C)cc2c3c1OC(=O)[C@@]31CCCC(C)(C)[C@@H]1CC2`, the IC50 with HepG2 was found to be 56.1 µM; in the test on MRC5, 44.4 µM; with AGS it was 99.5 µM. In addition, the Activity in the test with Mus musculus [1] came to 82%.

On to `CCCCC/C=C/C/C=C/CCCCCCCC(=O)Oc1c(C(C)C)cc2c3c1OC(=O)[C@@]31CCCC(C)(C)[C@@H]1CC2`, for which the concentration for half-maximal inhibition (IC50) was determined as 289 µM with HepG2, 293 µM with MRC5 and 253 µM in the test with AGS. In addition, in the test with Mus musculus [1], the Activity amounted to 45%.

For `CCCCCCCC/C=C/CCCCCCCC(=O)Oc1c(C(C)C)cc2c3c1OC(=O)[C@@]31CCCC(C)(C)[C@@H]1CC2`, the 50% inhibitory concentration (IC50) was over 1000 µM in the test with HepG2, over 1000 µM in the test with MRC5 and 822 µM in the test with AGS. Further, the Activity in the test with Mus musculus [1] turned out to be 70%.

In the case of `CC(C)c1cc2c3c(c1O)OC(=O)[C@@]31CCCC(C)(C)[C@@H]1CC2`, the IC50 amounted to 240 µM in the test on HepG2, 293 µM in the test with MRC5 and 246 µM in the test on AGS. In addition, the results for the Activity in the test with Mus musculus [1], in the test on Mus musculus [2] and in the test with Mus musculus [3] were 59.5%, 20.8% and 30.6%, respectively.

`CC(C)c1cc2c3c(c1OC(=O)Cc1ccccc1)OC(=O)[C@@]31CCCC(C)(C)[C@@H]1CC2`: the IC50 in the test with HepG2 was determined as 522 µM; in the test on MRC5, 516 µM; in the test with AGS, 133 µM. Moreover, the Activity in the test on Mus musculus [1] worked out at 44%.

Consider `CC(C)c1cc2c3c(c1OC(=O)c1cccnc1)OC(=O)[C@@]31CCCC(C)(C)[C@@H]1CC2`, for which the IC50 in the test with HepG2 amounted to 264 µM; in the test with MRC5, 296 µM; in the test with AGS, 280 µM. Also, in the test with Mus musculus [1], the Activity is 9%.

Consider `COc1c(C(C)C)cc2c3c1OC(=O)[C@@]31CCCC(C)(C)[C@@H]1CC2`, for which the 50% inhibitory concentration (IC50) in the test with HepG2 was determined as 58.1 µM; in the test with MRC5 it was 31.9 µM; in the test on AGS, 26.7 µM. For the same molecule, in the test on Mus musculus [1], the Activity was determined as 71%.

On to `CC(C)c1cc2c(c(O)c1O)[C@@]1(C(=O)O)CCCC(C)(C)[C@@H]1CC2` [CARNOSIC ACID], for which the IC50 was determined as 41.3 µM in the test on HepG2, 21.8 µM in the test with MRC5 and 89.8 µM with AGS.

Turning to `Cc1c(OCC(F)(F)F)ccnc1C[S+]([O-])c1nc2ccccc2[nH]1` (stereo unspecified) [LANSOPRAZOLE], in the test on Mus musculus [3], the Activity amounted to 80%.

A word on the IC50: it is the point on the concentration scale where inhibition reaches its midpoint.
